In the library only some 2.6% were active in any assay of this set; here they are far more common.
RAD52 anneal inh: blocks human RAD52 DNA annealing; P43351; recombinant RAD52 DNA annealing, FRET fluorescence; inhibition, % at 18.7 µM; 0.46% of 360,000 active;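 active means every replicate showing at least 50% inhibition; inconclusive means mean inhibition at least 50% but not in every replicate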
AF4-AF9 inh: MLL-AF4/AF9 protein interaction inhibition. AlphaScreen, biotin-AF4 peptide binding to FLAG-AF9. P42568. 0.47% of 350,000 active. inhibition, % at 10 µM;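 active means every replicate reaching a set inhibition limit, whatever the replicate mean, cut at about 25% in these data; inconclusive means mean inhibition reaches that limit but some replicates miss it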;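 further: 0% = plate neutral control median and 100% = total signal loss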
Target sequence (P42568 whole entry, looked up): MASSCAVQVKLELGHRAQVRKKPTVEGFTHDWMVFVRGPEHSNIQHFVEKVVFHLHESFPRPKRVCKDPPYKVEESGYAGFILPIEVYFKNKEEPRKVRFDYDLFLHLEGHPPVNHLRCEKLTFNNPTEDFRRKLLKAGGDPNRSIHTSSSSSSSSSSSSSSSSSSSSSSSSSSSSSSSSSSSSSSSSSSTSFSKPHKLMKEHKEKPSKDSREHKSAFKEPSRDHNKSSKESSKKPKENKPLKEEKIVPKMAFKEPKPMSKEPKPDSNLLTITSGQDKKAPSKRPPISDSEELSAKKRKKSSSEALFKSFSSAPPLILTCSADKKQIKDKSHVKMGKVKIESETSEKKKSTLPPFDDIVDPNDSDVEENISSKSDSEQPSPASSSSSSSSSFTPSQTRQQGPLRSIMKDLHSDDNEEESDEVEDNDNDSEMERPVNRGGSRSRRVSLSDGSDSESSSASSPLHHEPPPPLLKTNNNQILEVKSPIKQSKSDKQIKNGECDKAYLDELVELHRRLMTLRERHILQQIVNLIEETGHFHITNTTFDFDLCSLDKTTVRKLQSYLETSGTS
RAD54 inh: inhibitors of human RAD54 branch migration; 0.14% of 360,000 active; Q92698; AID 602329; RAD54 Holliday junction branch migration, FAM/BHQ fluorescence; inhibition, % at 10.4 µM;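 active means mean normalized replicate activity at least 40 and at least half of replicates scoring 40 or more; inconclusive means only one of the two criteria met; inactive means mean below 40 and under half of replicates reaching 40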;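 further: 0% = median of neutral control wells and 100% = median of positive control wells; inhibitors cause a drop in the FAM fluorescence signal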
Ecoli rRNA inh: selective bacterial rRNA inhibition in E. coli | E. coli WT GFP vs humanized-ribosome RFP mutants, fluorescence, 24 h; stronger effect = lower value; DMSO median 0, no signal -100 | GFP signal change (wild-type ribosome), % (concentration not given with the values) | 1.6% of 350,000 active | AID 720706;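 active means significant combined selectivity score with lowered wild-type GFP, culture density cut under 30%, mutant RFP and density less affected; inactive means any of these conditions unmet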
E-sel inducer: E-selectin induction on HUVECs; HUVEC E-selectin immunofluorescence imaging; normalized: neutral wells 0, TNF-alpha wells 100; activation, % at 7.58 µM; 0.37% of 260,000 active; AID 686992;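 active means mean E-selectin-positive cell signal at least 10% of the positive control, reached in at least 60% of replicates, without over 20% cell loss; inconclusive means no rule given, readout overlaps actives, possibly toxicity-flagged; inactive means the rest, including those meeting only one limit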
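Test system: HUVEC | Signal: Immunofluorescence imaging | Read-out: Percent E-selectin-positive cells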
GSIS activator: primary screen for activators of insulin secretion dependent on glucose, INS-1E cells, GLuc reporter luminescence; AID 743287; 0.61% of 370,000 active; INS-1E GLuc reporter insulin secretion, 2-3 h; activation, % at 16.6 µM;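 active means lowest replicate activation of at least 40%, so every replicate reaches that level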;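 further: 0% = median of neutral control wells and 100% = median of IBMX positive control wells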
AID977621: growth inhibition of wild-type GFP E. coli, dose response, H69 mutant RFP, cherry-pick; AID 977621; shares compounds with Ecoli rRNA inh; activity change, negative = inhibition at 50 µM; 1,900 tested, under 10 active; E. coli wild-type GFP strain growth, fluorescence, 24 h;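 active means Wild-type ribosome reporter drop at least double the humanized mutant ribosome reporter drop, growth loss under a set limit; inconclusive means no clear call, values can overlap the other calls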;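 further: wild-type GFP and H69 mutant RFP strains grown together 50/50 in each well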
AID977628: growth of wild-type and h24-humanized E. coli strains – h24 mutant RFP vs wild-type GFP, cherry-pick, dose response; shares compounds with Ecoli rRNA inh; E. coli WT GFP strain growth, fluorescence, 24 h; activity change, negative = inhibition at 50 µM; 1,900 tested, under 10 active;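 active means compound lowering the normal-ribosome reporter at least twice as much as the humanized-ribosome reporter, growth loss under a set limit; inconclusive means no clear call, values can overlap the other calls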;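 further: wild-type GFP and h24 humanized RFP strains co-cultured 1 to 1 per well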
Numbers without * were called inactive; ? = inconclusive; . = no result given; ! = repeats disagree.

SMILES	RAD52 anneal inh	AF4-AF9 inh	RAD54 inh	Ecoli rRNA inh	E-sel inducer	GSIS activator	AID977621	AID977628
O=C(CC1C(=O)NCCN1CC1CCCCC1)NCc1ccc(F)cc1F (stereo unspecified)	-19.0	1.6	.	-20.1*	.	-12.4	10.4	?
COc1ccc(Cl)cc1NC(=O)CN(C)CC(=O)Nc1ccccc1-c1ccccc1	-7.6	4.6	-13.6	-23.6*	-1.4	-18.6	-9.69	.
Cc1ccc(S(=O)(=O)N2CCCCC2C(=O)N2CCN(c3ccccc3F)CC2)cc1 (stereo unspecified)	-9.1	-29.4	.	-20.0*	.	-38.4	4.23	-12.4
CCN(CC)C(=O)c1ccc(COc2ccccc2Cl)o1	-3.1	-2.3	.	-20.3*	-0.1	-1.8	1.51	-6.92
CCCNC(=O)C[C@H]1CC[C@H]2[C@H](COc3ccc(NC(=O)c4ccccc4)cc3C(=O)N2C)O1	-0.3	-1.9	-8.4	-0.4	0.4	4.6	.	.
Cn1cc([N+](=O)[O-])c(C(=O)Nc2ccc(-c3nc4ccccc4[nH]3)cc2)n1	12.6	-5.9	.	-25.9*	.	2.6	-28.9	?
CC(=O)Nc1ccc2c(c1)CC(=O)N(C)C[C@H](C)[C@@H](CN(C)C)O2	.	.	.	0.3	.	-1.6	.	.
COc1ccccc1C1CCN(Cc2ccccc2)CC1	-2.9	0.0	6.3	3.1	-0.1	18.6	.	.
CC(C)C#Cc1cnc2c(c1)C(=O)N([C@H](C)CO)C[C@@H](C)[C@H](CN(C)C(=O)Cc1ccncc1)O2	7.8	0.9	-4.8	-2.0	0.1	-5.5	.	.
CC(NCC(O)COc1ccc2ccccc2c1)c1ccccc1 (stereo unspecified)	18.5	7.5	6.4	1.0	-0.1	-30.6	.	.
CCOc1ccc(NCC(=O)Nc2ccc(Cl)cc2C)cc1	.	.	9.7	.	.	.	.	.
COCC#Cc1ccc([C@@H]2[C@@H](CO)N3CCCCN(C(=O)CN(C)C)C[C@@H]23)cc1	-9.8	-2.3	8.4	6.6	-0.3	4.3	.	.
COc1ccc(CCCc2nc3ccccc3[nH]2)cc1	-1.7	0.6	.	-21.9*	-0.4	0.1	-5.85	?
CCN(C(=O)CSc1cc(C)c2ccc(OC)cc2n1)C1CCS(=O)(=O)C1 (stereo unspecified)	-25.1	-2.7	-7.8	-22.7*	-0.3	19.0	-15.5	-14
CC(C)(C)S(=O)(=O)Cc1nc(-c2ccc(Cl)c(Cl)c2)cs1	-11.4	3.7	.	-15.2*	-0.2	24.5	-1.04	-2.62
Cc1ccc(Nc2nc(C(=O)NCC3CCCO3)cs2)cc1 (stereo unspecified)	-4.0	-5.5	.	-42.4*	1.8	-10.8	3.49	-3.15
O=C(c1ccccc1)C1C(c2ccccc2)C1[N+](=O)[O-] (stereo unspecified)	-12.7	-5.9	-7.5	-6.6	-0.1	21.2	.	.
O=C(CN1CCc2ccccc2C1)Nc1ccc(F)cc1F	-2.5	-1.2	6.1	-21.1*	0.5	-11.1	-20.6	?
COc1ccc(S(=O)(=O)N2CCOC2CNC(=O)C(=O)NCCc2c[nH]c3ccccc23)cc1 (stereo unspecified)	-19.2	2.1	-10.6	-1.4	.	4.2	.	.
Cc1noc(C)c1NC(=O)Nc1ccc2c(c1)C(=O)N([C@@H](C)CO)C[C@@H](C)[C@@H](CN(C)Cc1ccccc1)OCCCC[C@H](C)O2	3.4	0.0	-2.1	-3.1	-0.2	12.0	.	.
COc1ccc(C(=O)NCCC2=CCCCC2)cc1[N+](=O)[O-]	-13.2	-1.2	-2.3	-21.6*	1.2	4.5	-12.9	-10.1
COc1ccc(OCCC(=O)OCC(=O)NCCC2=CCCCC2)cc1	-11.6	2.3	.	-24.2*	-0.1	-8.3	-12.8	-9.71
CN(C(=O)COC(=O)CSc1ccc(C(N)=O)cc1[N+](=O)[O-])C1CCCCC1	-3.4	1.7	0.3	-16.2*	1.4	-30.2	-9.95	4.11
O=C(NCc1ccccc1)[C@@H]1[C@@H](CO)[C@@H]2Cn3c(ccc(/C=C/c4ccccc4)c3=O)[C@H]1N2CC1CC1	4.0	-43.5	.	-9.1	-0.3	-13.6	.	.
c1cncc(-c2ccc([C@@H]3[C@H]4CNC[C@@H]3N4CC3CCOCC3)cc2)c1	.	.	.	7.3	-0.4	4.1	.	.
SMILES	RAD52 anneal inh	AF4-AF9 inh	RAD54 inh	Ecoli rRNA inh	E-sel inducer	GSIS activator	AID977621	AID977628
COc1ccccc1CNC(=O)C[C@H]1CC[C@H]2[C@@H](COC[C@H](O)CN2C(=O)Nc2ccc(F)cc2)O1	1.7	0.1	2.8	0.5	-0.1	-2.8	.	.
CN(C)S(=O)(=O)c1ccc2oc(SCC(=O)NCC(F)(F)F)nc2c1	-13.2	.	6.0	-14.4*	.	3.2	?	-5.62
Cc1cc(C)c(OCCN(C)Cc2ccccc2)c(Br)c1	5.9	1.6	.	-23.1*	-1.6	6.2	4.1	-8.34
CCOC(=O)C(=CNc1ccc(C)cc1C)C(=O)OCC	.	.	-1.4	.	.	.	.	.
CNC[C@H]1Oc2ccc(NC(=O)CCC(F)(F)F)cc2CC(=O)N([C@@H](C)CO)C[C@@H]1C	10.9	-12.0	-1.6	1.8	-0.1	44.4	.	.
CCOC(=O)c1nc(S(C)(=O)=O)ncc1Cl	-4.2	-2.8	-0.5	-27.1*	.	34.8	-2.99	?
O=C(Cc1cccc(NC(=O)C2CCCN(C(=O)CCc3ccccc3)C2)c1)Nc1cccc(C(=O)N2CCCC2)c1 (stereo unspecified)	-42.1	-0.7	0.9	-19.0*	0.6	9.0	?	.
CO[C@H]1CN(C)C(=O)c2cc(NC(=O)C3CC3)ccc2OC[C@@H](C)N(Cc2ccccc2)C[C@H]1C	4.8	-1.4	2.8	0.9	0.2	-2.5	.	.
COc1ccc(OC)c(-c2nn(-c3ccccc3)cc2C(=O)N2CCc3ccccc3C2)c1	2.8	6.8	-4.5	-16.4*	.	-38.3	-13.2	.
Cc1cc(NC(=O)CS(=O)(=O)c2cn(Cc3ccccc3Cl)c3ccccc23)no1	.	.	3.2	.	.	-6.9	.	.
CCOC(=O)[C@]12CCC=C1N(Cc1ccccc1)C(=O)[C@H](CC(=O)NCCCCc1ccccc1)C2	-28.1	-2.5	.	0.4	.	-36.4	.	.

Screening results as filed in PubChem BioAssay.
